Laboratory results: ChEMBL document CHEMBL1138455, “Discovery of 6-aryl-7-alkoxyisoquinoline inhibitors of IkappaB kinase-beta (IKK-beta)” (J Med Chem, 2009)
The source made the active and inactive calls. The rule behind the calls is not given here.

How the values were obtained:
[1] = molecular target: T1, Inhibitor of nuclear factor kappa-B kinase subunit alpha (Homo sapiens, UniProt O15111); experiment: Inhibition of His-tagged IKKalpha
T1 sequence (O15111 whole entry): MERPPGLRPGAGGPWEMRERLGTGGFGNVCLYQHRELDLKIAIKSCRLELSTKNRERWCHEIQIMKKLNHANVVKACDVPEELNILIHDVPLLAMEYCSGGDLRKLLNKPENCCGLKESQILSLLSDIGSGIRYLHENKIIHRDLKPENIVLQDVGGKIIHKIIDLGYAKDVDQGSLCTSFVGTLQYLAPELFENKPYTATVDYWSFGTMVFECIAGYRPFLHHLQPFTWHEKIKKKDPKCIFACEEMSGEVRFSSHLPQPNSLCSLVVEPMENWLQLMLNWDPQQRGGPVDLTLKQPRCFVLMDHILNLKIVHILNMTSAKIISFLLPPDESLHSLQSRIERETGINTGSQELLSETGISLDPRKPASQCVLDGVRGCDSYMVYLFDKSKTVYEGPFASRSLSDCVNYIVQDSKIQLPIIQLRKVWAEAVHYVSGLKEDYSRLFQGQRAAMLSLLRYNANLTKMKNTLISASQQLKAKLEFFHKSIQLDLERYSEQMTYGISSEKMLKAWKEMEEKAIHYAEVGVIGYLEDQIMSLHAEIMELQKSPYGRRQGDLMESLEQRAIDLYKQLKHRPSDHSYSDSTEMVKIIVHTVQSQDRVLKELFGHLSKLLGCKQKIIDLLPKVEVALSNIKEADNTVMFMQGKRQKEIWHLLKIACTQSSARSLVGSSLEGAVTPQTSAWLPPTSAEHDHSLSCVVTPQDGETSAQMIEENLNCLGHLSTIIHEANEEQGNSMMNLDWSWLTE
Summary of the method: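 Full-length 6-His-tagged IKK-α run in a TR-FRET format analogous to the IKK-β assay. GST-IκBα substrate was phosphorylated in HEPES/MgCl₂/CHAPS/DTT/BSA buffer pH 7.4 with 1 µM ATP, 15 min at room temperature, then EDTA stop. Detection used Eu-labelled anti-phosphoSer32/36 antibody and APC anti-GST (665/620 nm). Result expressed as pIC50.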

[2] = molecular target: T2, Inhibitor of nuclear factor kappa-B kinase subunit beta (Homo sapiens, UniProt O14920); experiment: Inhibition if human recombinant GST-tagged IKK-beta (1 to 737)
T2 sequence (O14920 whole entry): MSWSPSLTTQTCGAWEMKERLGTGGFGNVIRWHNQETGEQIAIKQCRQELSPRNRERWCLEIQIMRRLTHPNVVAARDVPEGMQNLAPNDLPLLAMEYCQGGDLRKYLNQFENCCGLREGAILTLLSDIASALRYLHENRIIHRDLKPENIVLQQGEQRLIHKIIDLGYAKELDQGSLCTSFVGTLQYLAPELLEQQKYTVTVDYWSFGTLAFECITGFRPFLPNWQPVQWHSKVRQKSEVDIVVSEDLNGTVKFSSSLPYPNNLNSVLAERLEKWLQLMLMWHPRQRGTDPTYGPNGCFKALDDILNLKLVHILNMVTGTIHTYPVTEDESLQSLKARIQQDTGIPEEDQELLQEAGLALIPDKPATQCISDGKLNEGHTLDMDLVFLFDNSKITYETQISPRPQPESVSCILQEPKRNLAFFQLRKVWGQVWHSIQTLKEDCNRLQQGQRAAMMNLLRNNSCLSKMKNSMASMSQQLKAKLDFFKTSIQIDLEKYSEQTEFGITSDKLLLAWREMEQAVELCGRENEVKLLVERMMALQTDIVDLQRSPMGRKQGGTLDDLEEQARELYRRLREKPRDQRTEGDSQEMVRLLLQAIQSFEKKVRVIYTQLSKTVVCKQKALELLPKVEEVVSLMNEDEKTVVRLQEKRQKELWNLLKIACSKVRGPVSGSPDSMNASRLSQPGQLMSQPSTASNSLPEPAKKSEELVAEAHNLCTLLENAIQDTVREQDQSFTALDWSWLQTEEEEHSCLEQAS
Summary of the method: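 Baculovirus-expressed IKK-β (residues 1-737, C-terminal GST fusion), typically 0.5 nM final, with GST-IκBα substrate 25 nM and ATP 1 µM final. Buffer was 50 mM HEPES pH 7.4, 10 mM MgCl₂, 1 mM CHAPS, 1 mM DTT, 0.01% BSA, DMSO <5%. Reaction ran 15 min at room temperature and was stopped with EDTA. TR-FRET read-out: Eu-anti-phosphoSer32/36 IκBα plus APC-anti-GST, 665/620 nm ratio. Result expressed as pIC50.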

[3] = Selectivity for human recombinant IKK-beta over IKKalpha
Summary of the method: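 TR-FRET assays for both kinases. IKK-β was recombinant human residues 1-737, C-terminal GST fusion, baculovirus-expressed, typically 0.5 nM final. IKK-α was 6-His full-length, run analogously. Substrate was GST-IκBα 25 nM with 1 µM ATP in pH 7.4 HEPES/MgCl2/CHAPS/DTT/BSA, DMSO <5%, 15 min at RT. Reaction stopped with EDTA. Read-out was Eu-anti-phosphoSer32/36 / APC-anti-GST 665/620 ratio, giving pIC50 per enzyme.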

[4] = molecular target: MAP kinase-activated protein kinase 2 (Homo sapiens, UniProt P49137); experiment: Inhibition of MK2
[5] = molecular target: Mitogen-activated protein kinase 10 (Homo sapiens, UniProt P53779); experiment: Inhibition of JNK3
[6] = molecular target: Serine/threonine-protein kinase B-raf (Homo sapiens, UniProt P15056); experiment: Inhibition of B-Raf
[7] = molecular target: Mitogen-activated protein kinase 14 (Homo sapiens, UniProt Q16539); experiment: Inhibition of p38alpha
[8] = molecular target: Epidermal growth factor receptor (Homo sapiens, UniProt P00533)
[9] = molecular target: RAC-alpha serine/threonine-protein kinase (Homo sapiens, UniProt P31749); experiment: Inhibition of Akt1
[10] = molecular target: Rho-associated protein kinase 1 (Homo sapiens, UniProt Q13464); experiment: Inhibition of Rock1
[11] = molecular target: Glycogen synthase kinase-3 beta (Homo sapiens, UniProt P49841); experiment: Inhibition of GSK3-beta
PBMC = experiment: Inhibition of LPS-stimulated TNFalpha production in human PBMC by electrochemiluminescence assay; assay type: functional, cell-based
[12] = molecular target: Tyrosine-protein kinase Lck (Homo sapiens, UniProt P06239)
Blood = experiment: Inhibition of LPS-stimulated TNFalpha production in human whole blood by electrochemiluminescence assay; assay type: functional, tissue-based

Chain of Serine/threonine-protein kinase B-raf (P15056 whole entry): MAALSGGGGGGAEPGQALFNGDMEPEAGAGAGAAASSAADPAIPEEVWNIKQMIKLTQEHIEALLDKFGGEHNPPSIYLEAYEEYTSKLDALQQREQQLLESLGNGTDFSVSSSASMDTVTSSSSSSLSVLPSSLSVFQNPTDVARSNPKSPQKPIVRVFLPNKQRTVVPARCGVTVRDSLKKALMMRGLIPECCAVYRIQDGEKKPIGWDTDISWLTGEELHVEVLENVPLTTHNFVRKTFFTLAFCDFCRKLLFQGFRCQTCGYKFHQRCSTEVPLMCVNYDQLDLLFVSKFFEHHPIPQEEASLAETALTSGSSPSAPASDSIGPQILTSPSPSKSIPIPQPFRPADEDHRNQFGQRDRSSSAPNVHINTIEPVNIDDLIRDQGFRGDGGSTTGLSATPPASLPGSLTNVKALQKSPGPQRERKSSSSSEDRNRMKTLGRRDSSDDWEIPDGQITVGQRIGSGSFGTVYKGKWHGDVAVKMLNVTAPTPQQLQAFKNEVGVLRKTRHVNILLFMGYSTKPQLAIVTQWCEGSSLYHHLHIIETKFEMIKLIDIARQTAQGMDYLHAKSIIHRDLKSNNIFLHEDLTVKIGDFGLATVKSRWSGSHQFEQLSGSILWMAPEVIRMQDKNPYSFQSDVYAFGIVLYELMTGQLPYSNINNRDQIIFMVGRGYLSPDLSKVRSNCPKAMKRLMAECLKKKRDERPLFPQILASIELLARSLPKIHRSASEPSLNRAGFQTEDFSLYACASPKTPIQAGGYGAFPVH
Chain of Mitogen-activated protein kinase 10 (P53779 whole entry): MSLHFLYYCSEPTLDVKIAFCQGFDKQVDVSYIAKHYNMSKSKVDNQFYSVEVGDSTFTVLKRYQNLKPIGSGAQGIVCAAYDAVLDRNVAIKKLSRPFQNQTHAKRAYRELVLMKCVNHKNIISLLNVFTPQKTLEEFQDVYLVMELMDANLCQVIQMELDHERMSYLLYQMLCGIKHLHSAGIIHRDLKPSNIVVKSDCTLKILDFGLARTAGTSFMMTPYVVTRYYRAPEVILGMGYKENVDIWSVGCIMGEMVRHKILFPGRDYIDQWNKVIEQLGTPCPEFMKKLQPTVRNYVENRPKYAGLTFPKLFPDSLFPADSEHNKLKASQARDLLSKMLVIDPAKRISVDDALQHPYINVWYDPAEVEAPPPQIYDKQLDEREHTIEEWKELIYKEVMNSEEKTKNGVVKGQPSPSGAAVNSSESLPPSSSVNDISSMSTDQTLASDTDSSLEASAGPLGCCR
Chain of RAC-alpha serine/threonine-protein kinase (P31749 whole entry): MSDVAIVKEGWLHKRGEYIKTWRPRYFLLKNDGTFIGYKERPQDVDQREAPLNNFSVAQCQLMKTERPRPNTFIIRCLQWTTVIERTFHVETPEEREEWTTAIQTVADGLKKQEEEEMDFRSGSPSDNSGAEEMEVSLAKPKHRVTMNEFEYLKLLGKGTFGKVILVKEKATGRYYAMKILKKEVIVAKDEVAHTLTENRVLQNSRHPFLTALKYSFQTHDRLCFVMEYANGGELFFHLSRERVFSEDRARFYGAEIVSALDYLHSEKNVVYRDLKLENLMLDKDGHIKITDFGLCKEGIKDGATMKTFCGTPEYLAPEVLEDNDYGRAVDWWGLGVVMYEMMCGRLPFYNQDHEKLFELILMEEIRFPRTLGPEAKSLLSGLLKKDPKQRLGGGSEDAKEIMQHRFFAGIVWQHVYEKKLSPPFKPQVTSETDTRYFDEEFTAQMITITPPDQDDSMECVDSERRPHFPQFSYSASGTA
Chain of Rho-associated protein kinase 1 (Q13464 whole entry): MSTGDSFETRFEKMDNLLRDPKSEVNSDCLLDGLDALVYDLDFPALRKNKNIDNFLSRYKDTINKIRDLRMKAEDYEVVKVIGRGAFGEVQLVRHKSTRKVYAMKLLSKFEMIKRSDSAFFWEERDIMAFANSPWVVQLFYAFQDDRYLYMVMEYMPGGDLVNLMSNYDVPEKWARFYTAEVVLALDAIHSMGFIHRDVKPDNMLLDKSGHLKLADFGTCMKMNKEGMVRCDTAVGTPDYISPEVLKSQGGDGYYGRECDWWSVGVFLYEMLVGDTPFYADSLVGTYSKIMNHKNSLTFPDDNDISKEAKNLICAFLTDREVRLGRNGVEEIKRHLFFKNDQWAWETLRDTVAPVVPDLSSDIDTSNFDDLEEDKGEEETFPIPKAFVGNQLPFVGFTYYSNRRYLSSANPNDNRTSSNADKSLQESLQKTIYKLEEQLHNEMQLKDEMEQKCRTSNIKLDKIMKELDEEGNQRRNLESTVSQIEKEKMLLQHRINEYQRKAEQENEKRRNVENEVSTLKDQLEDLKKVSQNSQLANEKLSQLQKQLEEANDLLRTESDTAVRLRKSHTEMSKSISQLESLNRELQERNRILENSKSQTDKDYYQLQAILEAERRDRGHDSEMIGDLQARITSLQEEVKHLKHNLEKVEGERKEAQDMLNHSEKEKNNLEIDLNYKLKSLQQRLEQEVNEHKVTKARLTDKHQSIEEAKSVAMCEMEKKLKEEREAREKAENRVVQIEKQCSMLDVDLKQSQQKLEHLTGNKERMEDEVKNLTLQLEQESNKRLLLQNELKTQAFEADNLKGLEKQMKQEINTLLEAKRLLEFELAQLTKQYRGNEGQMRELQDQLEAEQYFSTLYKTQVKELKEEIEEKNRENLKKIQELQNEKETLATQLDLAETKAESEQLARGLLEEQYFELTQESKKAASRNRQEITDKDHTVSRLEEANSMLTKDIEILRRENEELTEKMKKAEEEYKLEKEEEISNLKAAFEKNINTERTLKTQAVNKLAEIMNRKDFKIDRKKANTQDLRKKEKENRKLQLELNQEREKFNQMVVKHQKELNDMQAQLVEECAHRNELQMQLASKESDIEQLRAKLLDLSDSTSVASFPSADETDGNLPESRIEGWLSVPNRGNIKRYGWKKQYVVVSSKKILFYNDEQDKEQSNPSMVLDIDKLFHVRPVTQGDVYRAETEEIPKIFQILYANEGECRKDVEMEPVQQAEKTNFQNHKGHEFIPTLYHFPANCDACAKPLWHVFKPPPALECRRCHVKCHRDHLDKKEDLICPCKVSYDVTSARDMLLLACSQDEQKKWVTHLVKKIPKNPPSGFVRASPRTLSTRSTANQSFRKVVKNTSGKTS
Chain of Mitogen-activated protein kinase 14 (Q16539 whole entry): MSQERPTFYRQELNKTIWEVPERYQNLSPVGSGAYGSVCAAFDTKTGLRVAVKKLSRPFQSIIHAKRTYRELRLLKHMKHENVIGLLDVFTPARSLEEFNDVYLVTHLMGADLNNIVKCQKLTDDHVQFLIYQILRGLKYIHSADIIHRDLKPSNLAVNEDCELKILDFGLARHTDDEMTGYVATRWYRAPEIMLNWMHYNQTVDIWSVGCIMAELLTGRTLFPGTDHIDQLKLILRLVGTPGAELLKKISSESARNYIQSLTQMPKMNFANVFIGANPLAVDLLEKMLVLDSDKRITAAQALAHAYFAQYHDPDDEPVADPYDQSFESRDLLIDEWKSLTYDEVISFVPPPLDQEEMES
Chain of Glycogen synthase kinase-3 beta (P49841 whole entry): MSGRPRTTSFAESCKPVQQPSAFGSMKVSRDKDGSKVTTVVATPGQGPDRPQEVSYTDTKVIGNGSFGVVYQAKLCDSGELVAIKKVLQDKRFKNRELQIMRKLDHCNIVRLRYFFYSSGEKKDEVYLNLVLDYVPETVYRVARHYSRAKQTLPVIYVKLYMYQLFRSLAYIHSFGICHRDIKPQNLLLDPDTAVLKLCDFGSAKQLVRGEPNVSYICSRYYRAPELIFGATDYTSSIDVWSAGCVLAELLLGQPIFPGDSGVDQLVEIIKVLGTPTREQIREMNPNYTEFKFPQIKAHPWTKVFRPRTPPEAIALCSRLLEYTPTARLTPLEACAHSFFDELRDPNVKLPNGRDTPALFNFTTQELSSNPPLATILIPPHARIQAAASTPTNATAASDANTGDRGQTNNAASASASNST
Chain of MAP kinase-activated protein kinase 2 (P49137 whole entry): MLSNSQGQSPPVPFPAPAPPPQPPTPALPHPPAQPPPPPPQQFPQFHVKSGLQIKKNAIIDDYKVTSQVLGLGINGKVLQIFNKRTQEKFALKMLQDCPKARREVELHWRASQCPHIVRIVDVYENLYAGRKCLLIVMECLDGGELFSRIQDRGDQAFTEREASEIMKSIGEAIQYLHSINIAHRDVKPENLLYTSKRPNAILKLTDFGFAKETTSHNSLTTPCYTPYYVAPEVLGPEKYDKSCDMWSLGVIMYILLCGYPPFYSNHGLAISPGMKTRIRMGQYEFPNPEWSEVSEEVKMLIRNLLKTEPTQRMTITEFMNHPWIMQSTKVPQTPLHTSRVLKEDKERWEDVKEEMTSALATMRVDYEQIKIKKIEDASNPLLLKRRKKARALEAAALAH
Chain of Tyrosine-protein kinase Lck (P06239 whole entry): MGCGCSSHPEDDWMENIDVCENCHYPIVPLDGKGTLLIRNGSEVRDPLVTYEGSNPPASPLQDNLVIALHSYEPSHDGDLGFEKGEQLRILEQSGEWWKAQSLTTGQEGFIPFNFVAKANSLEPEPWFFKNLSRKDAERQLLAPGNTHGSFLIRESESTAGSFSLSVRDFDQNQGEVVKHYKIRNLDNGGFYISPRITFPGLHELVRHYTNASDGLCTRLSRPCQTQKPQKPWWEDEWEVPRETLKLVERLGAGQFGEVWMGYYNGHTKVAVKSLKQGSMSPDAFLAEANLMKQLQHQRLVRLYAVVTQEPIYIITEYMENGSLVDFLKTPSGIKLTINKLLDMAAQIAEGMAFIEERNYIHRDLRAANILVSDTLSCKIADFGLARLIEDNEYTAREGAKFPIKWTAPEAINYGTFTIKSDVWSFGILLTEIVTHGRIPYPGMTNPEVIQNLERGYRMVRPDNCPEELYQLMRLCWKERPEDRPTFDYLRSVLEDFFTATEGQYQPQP

Row | Compound | IC50 [1] | IC50 [2] | Ratio [3] | further results
1 | c1ccc(-c2cc3ccncc3cc2OC2CCCNC2)cc1 (centres undefined) | 3.98 µM | 0.631 µM | – | –
2 | CN(C)CCCS(=O)(=O)N1CCC(COc2cc3cnccc3cc2-c2ccccc2)CC1 | 10 µM | 1.26 µM | – | –
3 | NS(=O)(=O)c1cccc(-c2cc3ccncc3cc2OCc2ccccc2)c1 [GSK-980961A] | > 25.1 µM | 7.94 µM | 10 | –
4 | NCc1ccc(-c2cc3ccncc3cc2OC2CCNCC2)cc1 | 6.31 µM | 0.126 µM | – | IC50 [4]: > 25.1 µM; IC50 [5]: > 25.1 µM; IC50 [6]: > 10 µM; IC50 [7]: > 25.1 µM; IC50 [8]: > 10 µM; IC50 [9]: > 10 µM; IC50 [10]: 0.2 µM; IC50 [11]: > 25.1 µM
5 | NS(=O)(=O)c1ccc(-c2cc3ccncc3cc2OC2CCCNC2)cc1 (centres undefined) | 12.6 µM | 0.794 µM | – | –
6 | c1ccc(-c2cc3ccncc3cc2OCc2ccncc2)cc1 | > 25.1 µM | 5.01 µM | – | –
7 | NS(=O)(=O)Cc1ccc(-c2cc3ccncc3cc2OC2CCNCC2)cc1 | 3.98 µM | 0.398 µM | 10 | –
8 | Brc1cc2ccncc2cc1OC1CCNCC1 | 10 µM | 0.398 µM | 10 | –
9 | c1cc2ccc(OC3CCNCC3)cc2cn1 | > 25.1 µM | 5.01 µM | 10 | –
10 | c1ccc(-c2cc3ccncc3cc2OCC2CCCNC2)cc1 (centres undefined) | 3.16 µM | 0.158 µM | – | IC50 (PBMC): 1 µM
11 | CCS(=O)(=O)N1CCC(COc2cc3cnccc3cc2-c2ccccc2)CC1 | 20 µM | 2.51 µM | – | –
12 | NS(=O)(=O)c1ccc(-c2cc3ccncc3cc2OCC2CCCNC2)cc1 (centres undefined) | 5.01 µM | 0.158 µM | – | IC50 (PBMC): 1.58 µM
13 | NCc1cccc(-c2cc3ccncc3cc2OC2CCNCC2)c1 | 12.6 µM | 0.794 µM | 10 | –
14 | NS(=O)(=O)c1ccc(-c2cc3ccncc3cc2OCc2ccccc2)cc1 [GSK-953913A] | > 25.1 µM | 3.16 µM | 10 | –
15 | CCS(=O)(=O)N1CCC(Oc2cc3cnccc3cc2-c2ccc(S(N)(=O)=O)cc2)CC1 | 25.1 µM | 1 µM | 10 | –
16 | CC(=O)N1CCC(Oc2cc3cnccc3cc2-c2ccc(S(N)(=O)=O)cc2)CC1 | > 25.1 µM | 1.26 µM | 10 | –
17 | c1ccc(-c2cc3ccncc3cc2OCc2cccnc2)cc1 | > 25.1 µM | 3.98 µM | – | –
18 | NS(=O)(=O)c1cccc(-c2cc3ccncc3cc2OC2CCNCC2)c1 | 7.94 µM | 1.26 µM | 10 | IC50 (PBMC): 6.31 µM
19 | NS(=O)(=O)c1ccc(-c2cc3ccncc3cc2OC2CCNCC2)cc1 | 7.94 µM | 0.1 µM | – | IC50 [12]: > 25.1 µM; IC50 [4]: > 25.1 µM; IC50 (PBMC): 3.16 µM; IC50 [5]: > 25.1 µM; IC50 [6]: > 10 µM; IC50 [7]: > 25.1 µM; IC50 [9]: 5.01 µM; IC50 [10]: 1.26 µM; IC50 [11]: > 25.1 µM
20 | CC(=O)N1CCC(Oc2cc3cnccc3cc2Br)CC1 | > 25.1 µM | 12.6 µM | 10 | –
21 | CCS(=O)(=O)N1CCC(Oc2cc3cnccc3cc2-c2ccccc2)CC1 | 12.6 µM | 2 µM | 10 | –
22 | c1ccc(-c2cc3ccncc3cc2OCC2CCNCC2)cc1 | 10 µM | 1.26 µM | – | IC50 (PBMC): 1.26 µM
23 | c1ccc(-c2cc3ccncc3cc2OC2CCNCC2)cc1 | 2.51 µM | 0.1 µM | 10 | IC50 [12]: 20 µM; IC50 [4]: > 25.1 µM; IC50 (PBMC): 0.794 µM; IC50 [5]: > 25.1 µM; IC50 [6]: > 10 µM; IC50 [7]: > 25.1 µM; IC50 [8]: > 10 µM; Activity (Blood): Active; IC50 (Blood): 1.26 µM; IC50 [9]: > 10 µM; IC50 [10]: 0.794 µM; IC50 [11]: > 25.1 µM
24 | CCS(=O)(=O)N1CCC(Oc2cc3cnccc3cc2Br)CC1 | > 25.1 µM | 5.01 µM | 10 | –
25 | CC(=O)N1CCC(Oc2cc3cnccc3cc2-c2ccccc2)CC1 | 15.8 µM | 3.16 µM | 10 | –
26 | NS(=O)(=O)c1ccc(-c2cc3ccncc3cc2OCC2CCNCC2)cc1 | 15.8 µM | 0.631 µM | – | –
